{"source": "ChEMBL document CHEMBL3112586", "about": "“Synthesis of neolignans as microtubule stabilisers” (Bioorg Med Chem, 2014)", "key": {"Mus musculus [1]": {"test_system": "Mus musculus", "assay": "Toxicity in Swiss albino mouse assessed as relative lungs weight at 5 to 1000 mg/kg, po relative to control", "format": "organism-based", "set-up": "dose 5-1000 mg/kg, route oral", "conditions": "in vivo", "how_it_was_run": "(§1)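 One oral dose (5–1000 mg/kg; DMSO then 0.7% carboxymethyl cellulose vehicle; controls vehicle-only) was given to groups of 6 mice (3 male, 3 female). On day 7 the animals were sacrificed and necropsied for gross pathology. Absolute and relative weights of vital organs were recorded and compared with control.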"}, "Mus musculus [2]": {"test_system": "Mus musculus", "assay": "Toxicity in Swiss albino mouse assessed as change in creatinine level at 300 mg/kg, po (reference value: 0.63 +/- 0.18 mg/dL)", "format": "organism-based", "set-up": "dose 300 mg/kg, route oral", "conditions": "in vivo"}, "Mus musculus [3]": {"test_system": "Mus musculus", "assay": "Toxicity in Swiss albino mouse assessed as change in triglyceride level at 1000 mg/kg, po (reference value: 121.45 +/- 24.02 mg/dL)", "format": "organism-based", "set-up": "dose 1000 mg/kg, route oral", "conditions": "in vivo"}, "Mus musculus [4]": {"test_system": "Mus musculus", "assay": "Toxicity in Swiss albino mouse assessed as change in RBC count at 300 mg/kg, po (reference value: 5.43 +/- 0.27 million/mm'3)", "format": "organism-based", "set-up": "dose 300 mg/kg, route oral", "conditions": "in vivo"}, "Mus musculus [5]": {"test_system": "Mus musculus", "assay": "Toxicity in Swiss albino mouse assessed as change in albumin level at 300 mg/kg, po (reference value: 3.35 +/- 0.51 g/dL)", "format": "organism-based", "set-up": "dose 300 mg/kg, route oral", "conditions": "in vivo"}, "Mus musculus [6]": {"test_system": "Mus musculus", "assay": "Toxicity in Swiss albino mouse assessed as change in body weight at 50 mg/kg, po (reference value: 24.5 +/- 0.76 g)", "format": "organism-based", "set-up": "dose 50 mg/kg, route oral", "conditions": "in vivo"}, "MDA-MB-231 [7]": {"test_system": "MDA-MB-231", "assay": "Cytotoxicity against human MDA-MB-231 cells after 48 hrs by MTT assay", "format": "functional, cell-based", "conditions": "MDA-MB-231, 48 h", "how_it_was_run": "(§2)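 Cells in DMEM, 10% FBS, 37 °C, 5% CO2, plated and incubated 24 h; compounds diluted in phenol-red-free DMEM with 0.5% FBS, vehicle control; after exposure, MTT (5 mg/mL stock) added 3 h, formazan dissolved in DMSO, absorbance 570 nm; IC50 derived; podophyllotoxin and tamoxifen positive controls.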"}, "Mus musculus [8]": {"test_system": "Mus musculus", "assay": "Toxicity in Swiss albino mouse assessed as change in monocyte count at 5 to 1000 mg/kg, po relative to control", "format": "organism-based", "set-up": "dose 5-1000 mg/kg, route oral", "conditions": "in vivo"}, "Mus musculus [9]": {"test_system": "Mus musculus", "assay": "Toxicity in Swiss albino mouse assessed as change in albumin level at 50 mg/kg, po (reference value: 3.35 +/- 0.51 g/dL)", "format": "organism-based", "set-up": "dose 50 mg/kg, route oral", "conditions": "in vivo"}, "Mus musculus [10]": {"test_system": "Mus musculus", "assay": "Toxicity in Swiss albino mouse assessed as change in RBC count at 5 mg/kg, po (reference value: 5.43 +/- 0.27 million/mm'3)", "format": "organism-based", "set-up": "dose 5 mg/kg, route oral", "conditions": "in vivo"}, "Mus musculus [11]": {"test_system": "Mus musculus", "assay": "Toxicity in Swiss albino mouse assessed as change in SGOT level at 1000 mg/kg, po (reference value: 25.27 +/- 1.32 U/L)", "format": "organism-based", "set-up": "dose 1000 mg/kg, route oral", "conditions": "in vivo"}, "Mus musculus [12]": {"test_system": "Mus musculus", "assay": "Toxicity in Swiss albino mouse assessed as change in WBC count at 5 mg/kg, po (reference value: 14.2 +/- 7.49 X 10^3/mm'3)", "format": "organism-based", "set-up": "dose 5 mg/kg, route oral", "conditions": "in vivo"}, "MDA-MB-231 [13]": {"test_system": "MDA-MB-231", "assay": "Cytotoxicity against human MDA-MB-231 cells after 72 hrs by MTT assay", "format": "functional, cell-based", "conditions": "MDA-MB-231, 72 h", "how_it_was_run": "as §2"}, "Mus musculus [14]": {"test_system": "Mus musculus", "assay": "Toxicity in Swiss albino mouse assessed as change in cholesterol level at 1000 mg/kg, po (reference value: 81.64 +/- 4.26 mg/dL)", "format": "organism-based", "set-up": "dose 1000 mg/kg, route oral", "conditions": "in vivo"}, "Homo sapiens": {"species_on_record": "Homo sapiens", "assay": "Induction of microtubule stabilization (unknown origin) at 4 to 20 uM"}, "Mus musculus [15]": {"test_system": "Mus musculus", "assay": "Toxicity in Swiss albino mouse assessed as change in ALKP level at 300 mg/kg, po (reference value: 218.67 +/- 12.43 U/L)", "format": "organism-based", "set-up": "dose 300 mg/kg, route oral", "conditions": "in vivo"}, "MCF7 [16]": {"test_system": "MCF7", "assay": "Cytotoxicity against human MCF7 cells after 48 hrs by MTT assay", "format": "functional, cell-based", "conditions": "MCF7, 48 h", "how_it_was_run": "as §2"}, "Mus musculus [17]": {"test_system": "Mus musculus", "assay": "Toxicity in Swiss albino mouse assessed as relative liver weight at 5 to 1000 mg/kg, po relative to control", "format": "organism-based", "set-up": "dose 5-1000 mg/kg, route oral", "conditions": "in vivo", "how_it_was_run": "as §1"}, "Mus musculus [18]": {"test_system": "Mus musculus", "assay": "Toxicity in Swiss albino mouse assessed as change in RBC count at 1000 mg/kg, po (reference value: 5.43 +/- 0.27 million/mm'3)", "format": "organism-based", "set-up": "dose 1000 mg/kg, route oral", "conditions": "in vivo"}, "Mus musculus [19]": {"test_system": "Mus musculus", "assay": "Toxicity in Swiss albino mouse assessed as change in WBC count at 1000 mg/kg, po (reference value: 14.2 +/- 7.49 X 10^3/mm'3)", "format": "organism-based", "set-up": "dose 1000 mg/kg, route oral", "conditions": "in vivo"}, "Mus musculus [20]": {"test_system": "Mus musculus", "assay": "Toxicity in Swiss albino mouse assessed as change in SGOT level at 5 mg/kg, po (reference value: 25.27 +/- 1.32 U/L)", "format": "organism-based", "set-up": "dose 5 mg/kg, route oral", "conditions": "in vivo"}, "Mus musculus [21]": {"test_system": "Mus musculus", "assay": "Toxicity in Swiss albino mouse assessed as absolute heart weight at 5 to 1000 mg/kg, po relative to control", "format": "organism-based", "set-up": "dose 5-1000 mg/kg, route oral", "conditions": "in vivo"}, "Mus musculus [22]": {"test_system": "Mus musculus", "assay": "Toxicity in Swiss albino mouse assessed as absolute liver weight at 5 to 1000 mg/kg, po relative to control", "format": "organism-based", "set-up": "dose 5-1000 mg/kg, route oral", "conditions": "in vivo"}, "Mus musculus [23]": {"test_system": "Mus musculus", "assay": "Toxicity in Swiss albino mouse assessed as change in ALKP level at 5 mg/kg, po (reference value: 218.67 +/- 12.43 U/L)", "format": "organism-based", "set-up": "dose 5 mg/kg, route oral", "conditions": "in vivo"}, "MCF7 [24]": {"test_system": "MCF7", "assay": "Cytotoxicity against human MCF7 cells after 72 hrs by MTT assay", "format": "functional, cell-based", "conditions": "MCF7, 72 h", "how_it_was_run": "as §2"}}, "note": "Calls of active or inactive are those of the source. The calls are words filed in the database; no cut-off is given here."}
{"smiles": "CCOC(=O)/C=C/c1ccc(O)c(/C(=C/c2ccc(O)cc2)C(=O)OCC)c1", "values": [{"measurement": "Activity", "setting": "Mus musculus [1]", "result": "Non-toxic"}, {"measurement": "Activity", "setting": "Mus musculus [2]", "result": 0.79, "unit": "mg/dL"}, {"measurement": "Activity", "setting": "Mus musculus [3]", "result": 156.83, "unit": "mg/dL"}, {"measurement": "Activity", "setting": "Mus musculus [4]", "result": 5.11, "unit": "million/mm3"}, {"measurement": "Activity", "setting": "Mus musculus [5]", "result": 2.59, "unit": "g/dL"}, {"measurement": "Activity", "setting": "Mus musculus [6]", "result": 24.83, "unit": "g"}, {"measurement": "IC50", "setting": "MDA-MB-231 [7]", "result": 6.47, "unit": "µM"}, {"measurement": "Activity", "setting": "Mus musculus [8]", "result": "Non-toxic"}, {"measurement": "Activity", "setting": "Mus musculus [9]", "result": 2.76, "unit": "g/dL"}, {"measurement": "Activity", "setting": "Mus musculus [10]", "result": 5.99, "unit": "million/mm3"}, {"measurement": "Activity", "setting": "Mus musculus [11]", "result": 53.29, "unit": "U/L"}, {"measurement": "Activity", "setting": "Mus musculus [12]", "result": 14.6, "unit": "×10³ /mm3"}, {"measurement": "IC50", "setting": "MDA-MB-231 [13]", "result": 0.45, "unit": "µM"}, {"measurement": "Activity", "setting": "Mus musculus [14]", "result": 60.3, "unit": "mg/dL"}, {"measurement": "Activity", "setting": "Homo sapiens", "result": "Active"}, {"measurement": "Activity", "setting": "Mus musculus [15]", "result": 217.42, "unit": "U/L"}, {"measurement": "IC50", "setting": "MCF7 [16]", "result": 9.29, "unit": "µM"}, {"measurement": "Activity", "setting": "Mus musculus [17]", "result": "Non-toxic"}, {"measurement": "Activity", "setting": "Mus musculus [18]", "result": 5.15, "unit": "million/mm3"}, {"measurement": "Activity", "setting": "Mus musculus [19]", "result": 15.94, "unit": "×10³ /mm3"}, {"measurement": "Activity", "setting": "Mus musculus [20]", "result": 27.67, "unit": "U/L"}, {"measurement": "Activity", "setting": "Mus musculus [21]", "result": "Non-toxic"}, {"measurement": "Activity", "setting": "Mus musculus [22]", "result": "Non-toxic"}, {"measurement": "Activity", "setting": "Mus musculus [23]", "result": 227.47, "unit": "U/L"}, {"measurement": "IC50", "setting": "MCF7 [24]", "result": 3.27, "unit": "µM"}]}
